Measured values: ChEMBL document CHEMBL1158346, “Synthesis and antioxidant potential of novel synthetic benzophenone analogues” (Eur J Med Chem, 2009)
Activity calls are given as the source filed them. The calls are words filed in the database; no cut-off is given here.

Experiments:
MCF7 [1] = assay: Cytotoxicity against human MCF7 cells after 48 hrs by MTT assay; assay type: functional, cell-based; settings: MCF7, 48 h
Method in brief: (§1)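 Cells seeded at 1 ×10⁴ per well and allowed 24 h, then exposed 48 or 72 h. Medium replaced with fresh medium containing MTT at 0.5 mg/ml final, 3 h at 37 °C. MCF7 in phenol red-free RPMI-1640 with 10% FBS; hTERT-HME1 in RPMI-1640/mammary epithelial growth medium 90:10. IC₂₀ and IC₅₀ are means of 8 assays ± SD.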

[2] = Antioxidant activity assessed as Fe2+ formation per nmol of compound by FRAP assay; assay type: functional
Method in brief: (§2)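 FRAP method: working reagent of acetate buffer, TPTZ solution and FeCl₃·6H₂O solution (25:2.5:2.5 by volume), warmed 30 min at 37 °C before addition. Absorbance read after 30 min at 30 s intervals. Trolox as reference antioxidant. Output is the antioxidant ratio, nmol Fe²⁺ per nmol compound, mean ± SD, n = 3.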

MCF7 [3] = assay: Cytotoxicity against human MCF7 cells after 72 hrs by MTT assay; assay type: functional, cell-based; settings: MCF7, 72 h; method in brief: as §1
[4] = Antioxidant activity assessed as Fe2+ formation per nmol of compound by FRAP assay relative to trolox; assay type: functional; method in brief: as §2
[5] = Cytotoxicity against hTERT-HME1 cells after 48 hrs by MTT assay; assay type: cell-based, Homo sapiens; settings: for IC50: Homo sapiens, HME1, 48 h; for IC20 at 48 h: human, hTERT-HME1 cells; method in brief: as §1
[6] = Cytotoxicity against hTERT-HME1 cells after 72 hrs by MTT assay; assay type: cell-based, Homo sapiens; settings: for IC50: Homo sapiens, HME1, 72 h; for IC20 at 72 h: human, hTERT-HME1 cells; method in brief: as §1
[7] = Antioxidant activity in 2',7'-dichlorodihydrofluorescein diacetate-treated hTERT-HME1 cells assessed as reduction of H2O2 production at 100 uM during after 24 hrs by FACS analysis; assay type: functional, Homo sapiens; design: scale not given: the % may be the effect or the level left
Method in brief: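 Mammary cells seeded at 0.75 ×10⁶ per 100-mm dish. Exposed to test agent or Trolox at […] (unit as printed) for 4, 8, 12, 24 and 48 h. Loaded with H₂DCFDA 15 min at 37 °C. Detached plus adherent cells resuspended in PBS; DCF read in FL1 on a FACScan. Output is the ratio of treated to DMSO-control fluorescence, mean ± SD, n = 3.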

SMILES | IC20 (MCF7 [1]) [µM] | IC50 (MCF7 [1]) [µM] | Activity [2] | IC20 (MCF7 [3]) [µM] | IC50 (MCF7 [3]) [µM] | Ratio [4] | IC50 [5] [µM] | IC20 at 48 h [5] [µM] | IC50 [6] [µM] | IC20 at 72 h [6] [µM] | Activity [7] [%]
O=C(c1ccc(O)c(O)c1)c1ccc2sc(=O)[nH]c2c1 | 12.1 | 43.6 | 6.1 nmol | 8.3 | 28.1 | 2 | 155 | 43.5 | 116 | 33.8 | 
Cc1c(C)c2c(c(C)c1O)CCC(C)(C(=O)O)O2 (stereo not given) [TROLOX] |  |  |  |  |  |  |  |  |  |  | 20
O=C(c1ccc(O)cc1)c1ccc2sc(=O)[nH]c2c1 | 44.5 | 121 | inactive | 37.8 | 95.9 |  | 109 | 73.1 | 111 | 78.4 | 
